LMPTP block: LMPTP (human) inhibition. P24666. recombinant LMPTP-A, OMFP fluorogenic substrate, fluorescence intensity. inhibition, % at 20 µM. 360,000 compounds, 0.22% hits. AID 651560;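 active means compounds that cut the enzyme signal by at least half of the control window in the single-dose screen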;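 further: plate controls were DMSO wells with enzyme plus substrate for no effect and substrate without enzyme for full effect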
Target sequence (P24666 whole entry, looked up): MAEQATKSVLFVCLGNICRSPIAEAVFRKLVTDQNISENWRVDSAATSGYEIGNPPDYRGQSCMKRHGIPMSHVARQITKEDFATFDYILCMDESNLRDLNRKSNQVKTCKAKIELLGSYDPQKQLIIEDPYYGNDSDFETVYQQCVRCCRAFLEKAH
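Test system – LMPTP-A enzyme · Amount – LMPTP-A at 0.625 nM final in the reaction · Buffer or medium – Bis-Tris pH 6.0, DTT, detergent · Reagent – OMFP 400 µM · Doses – single 20 µM dose · Schedule – reaction 50 min, room temperature, dark · Detection – fluorescence intensity of OMFP turnover product · Evaluation – percent inhibition versus substrate-only and uninhibited controls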
SUMO1-SIM PPI: alters human SUMO1 binding to SIM partners | P63165 | SUMO1 binding to a labelled peptide, TR-FRET, 1 h | inhibition, % at 20 µM | 360,000 compounds, 0.33% hits | AID 602429; in the data active means inhibition above about 37%
Target sequence (P63165 whole entry, looked up): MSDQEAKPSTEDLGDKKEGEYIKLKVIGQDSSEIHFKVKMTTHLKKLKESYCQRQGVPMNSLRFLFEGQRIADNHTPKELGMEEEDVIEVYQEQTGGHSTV
STEP inh: STEP (human) phosphatase inhibition | P54829 | 360,000 compounds, 0.25% hits | AID 588621 | inhibition, % at 20 µM | recombinant STEP, OMFP fluorogenic substrate, fluorescence;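 active means inhibition at 20 µM, scaled per plate between control wells, above about 37%, limit read from the data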;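 further: 0% = DMSO with enzyme and substrate and 100% = substrate only without enzyme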
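medium = Bis-Tris buffer pH 6.0, 2.5 mM DTT, 0.005% Tween 20 | test system = STEP (striatal-enriched tyrosine phosphatase) enzyme, cell-free | measure = normalized % inhibition | compound dosing = 20 µM, 1% DMSO | also added = 25 µM OMFP | schedule = reaction 20 min, ambient temperature | measured by = fluorescence read at 480 nm ex / 540 nm em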
Scp-1 inhibitor: blocks human Scp-1 phosphatase activity | Q9GZU7 | Recombinant Scp1, phosphopeptide, malachite green phosphate absorbance | inhibition, % at 20 µM | 340,000 compounds, 0.88% hits | AID 493091;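 active means inhibition above about 50% at 20 µM, limit read from the data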;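 further: plate controls were DMSO wells with enzyme for no effect and wells lacking enzyme for full effect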
Target sequence (Q9GZU7 76-261 limits assumed): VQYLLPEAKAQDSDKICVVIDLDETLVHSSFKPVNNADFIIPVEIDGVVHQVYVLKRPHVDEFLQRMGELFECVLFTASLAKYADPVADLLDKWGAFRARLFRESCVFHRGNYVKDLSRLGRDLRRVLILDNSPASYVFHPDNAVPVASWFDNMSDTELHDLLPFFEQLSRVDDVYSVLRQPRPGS
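Test system: SCP-1 phosphatase catalytic domain, residues 76-261; measured by: colorimetric phosphate reagent with accelerator and stabiliser, absorbance at 630 nm; timing: enzyme reaction 45 min at room temperature, colour 5 min, stabilisation 30 min; also added: Phosphorylated 17-residue peptide substrate; compound dosing: one concentration, 20 µM, with 1.0% DMSO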
DNMT1 block: inhibitors of human DNMT1 | P26358 | DNMT1 molecular beacon, Hinp1I cleavage, fluorescence | inhibition (reported as % activation of signal), % at 10 µM | 360,000 compounds, 0.83% hits; in the data active means inhibition above about 50%
GRK2 aptamer HTS: blocks RNA aptamer binding to human GRK2 | bead flow cytometry, FAM-aptamer displacement from GRK2 | inhibition of aptamer binding, % at 10 µM | 330,000 compounds, 0.59% hits | AID 488847;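 active means inhibition of aptamer binding above 40%, roughly 3 SD of noise, on plates passing a quality check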;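 further: median bead fluorescence of bound FAM aptamer so fluorescent compounds give negative values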
* marks the source's active call; other numbers are inactive results; i = inactive; . = not tested or not shown; + = active, no number. Only some compounds are listed: those with a hit (about 2.1% of all), similar ones and a draw of the others.

SMILES | LMPTP block | SUMO1-SIM PPI | STEP inh | Scp-1 inhibitor | DNMT1 block | GRK2 aptamer HTS
CN(C)CCNC(=O)c1cccc(-c2cnc3c(NC=O)cc(-c4cccs4)cn23)c1 | -2 | 51* | 4 | . | -5 | .
CC(=O)Nc1ccc2c(c1)Cc1cc(N3C(=O)C=CC3=O)ccc1-2 | 0 | 28 | 1 | -5 | -10 | .
CCn1cc(C(=O)O)c(=O)c2cnc(N3CCN(C(=S)Nc4ccccc4)CC3)nc21 | 1 | 13 | 1 | -7 | -5 | 2
CCOc1ccccc1CN1CCCC(C(=O)Nc2cccc(-n3cccn3)c2)C1 (centres undefined) | 1 | -1 | -2 | 3 | 0 | 0
COc1ccc(Cl)cc1C(=O)NNC(=O)c1nn(C)c(=O)c2ccccc12 | -2 | -6 | -1 | -9 | 1 | 0
Cc1ccc(-c2nc(SC(C)C(=O)NC3CC3)n[nH]2)cc1 (centres undefined) | -3 | 4 | -1 | . | 2 | .
CCCCCCc1cc2cc(-c3nnc(-c4ccccc4O)o3)c(=O)oc2cc1O | 1 | 8 | -1 | -8 | 87* | 4
CCOc1ccccc1/C=C/c1nc2ccccc2[nH]c1=O | 2 | -10 | 1 | -7 | 81* | 2
Cn1cnnc1SCC(=O)Nc1ncc([N+](=O)[O-])s1 | 22 | 4 | 7 | 75* | 84* | 12
Cn1cc(Cc2ccccc2)c(=O)c(Cc2ccccc2)c1 | -1 | -5 | -1 | 10 | 0 | .
O=C(NC(=S)NCCC1=CCCCC1)c1ccccc1Br | 4 | 4 | -3 | 67* | -10 | 0
CCNC(=O)C1(C)CCCN(C(=O)c2cc(-c3ccccc3)cs2)C1 (centres undefined) | 0 | -6 | 1 | . | -3 | .
COc1ccc(CCNC(=O)c2cc3c(=O)n4ccccc4nc3n(Cc3ccco3)c2=N)cc1OC | 23 | 10 | 1 | 7 | 8 | 0
CCOc1cc(OCC)cc(C(=O)N2CCC[C@H]2C(=O)N2CCC[C@H]2C(=O)N(C)Cc2ccccc2)c1 | 8 | 59* | . | . | . | .
CCCn1c(=O)c(C(=O)NNC(=O)c2ccccc2Cl)c(O)c2ccccc21 | 2 | -1 | 3 | -7 | -1 | 2
CCc1ccc(NC(=O)C2CC=CCC2C(=O)O)cc1 (centres undefined) | -2 | -1 | 0 | -6 | 10 | 7
COc1ccc(Cc2c3cc(OC)c(OC)cc3cc[n+]2C)cc1OC | 0 | -10 | 0 | 101* | -15 | 0
CC1(C(=O)NCc2ccccc2)CSCC(=O)N1Cc1cccc(C(F)(F)F)c1 (centres undefined) | 0 | -1 | . | . | . | .
CCCCOc1ccc(S(=O)(=O)NC(=O)C2(C)CCN2C(=O)CCc2ccccc2)cc1 (centres undefined) | 1 | 4 | -2 | . | 6 | .
COC(=O)c1ccc(CCc2cc(O)c(Br)cc2O)cc1 | 2 | 2 | -1 | -16 | -10 | .
COCC(C)OC(=O)c1c(N)n(CC(C)C)c2nc3ccccc3nc12 (centres undefined) | 20 | 41* | 3 | 5 | 60* | 4
c1nc(SSc2ncnc3nc[nH]c23)c2[nH]cnc2n1 | 47* | 1 | -2 | 27 | 1 | .
O=C(NCC(F)(F)F)C1C(=O)Nc2ccccc2C(=O)N1Cc1ccccc1 (centres undefined) | -1 | 3 | . | . | . | .
Cc1cccc(-n2ccc(=O)c(C(=O)Nc3ccc(S(=O)(=O)Nc4nccs4)cc3)n2)c1 | 5 | 6 | 2 | -5 | -1 | 2
COc1ccc(Cn2c(C)nc3c(c2=O)c2nc4ccccc4nc2n3Cc2ccco2)cc1 | 43 | 69* | 37 | 95* | 96* | .
SMILES | LMPTP block | SUMO1-SIM PPI | STEP inh | Scp-1 inhibitor | DNMT1 block | GRK2 aptamer HTS
Cc1noc(C)c1S(=O)(=O)Nc1ccc2c(c1)C(=O)N([C@H](C)CO)C[C@H](C)[C@@H](CN(C)C(=O)NC(C)C)O2 | -3 | 13 | 1 | 85* | 12 | 3
N#C/C(=C\c1ccc(-c2ccc(C(=O)O)cc2)o1)c1nc2ccccc2[nH]1 | 8 | 3 | 60* | 57* | -1 | .
Cc1cccn2c(=O)c3cc(C(=O)NCCc4ccccc4)c(=N)n(CCCn4ccnc4)c3nc12 | 64* | -5 | -2 | 4 | 13 | 4
COc1cc(NC(=O)C2(C)CCCN2C)cc(OC)c1OC (centres undefined) | -2 | -2 | -3 | . | 5 | .
CC(C)C[C@@H](CNCC(=O)[C@H](Cc1ccccc1)NC(=O)c1[nH]cnc1C(=O)N[C@H](CN)CC(C)C)NC(=O)c1nc[nH]c1C(=O)N[C@@H](CC(=O)O)C(=O)O | -2 | 47* | 0 | 13 | 4 | .
O=S1(=O)CC(N2CC=CC2)CN1C1CCCCC1 (centres undefined) | -1 | 8 | -2 | . | 3 | .
Cc1ccc(C(=O)COC(=O)c2cc(=O)[nH]c3ccccc23)cc1C | 24 | 10 | 25 | 81* | 22 | 0
CCC(=O)Nc1cccc(C2=NOC3(C2)C[C@@H](C(N)=O)N(C(=O)COc2ccc(Cl)cc2)C3)c1 (some centres undefined) | -1 | 2 | -2 | -4 | -5 | 3
CN(C(=O)CSc1nc(-c2ccc(C(C)(C)C)cc2)c(C#N)c(=O)[nH]1)C1CCCCC1 | 2 | 12 | 5 | 0 | 9 | 0
COc1ccc(-c2cc(=O)oc3c(C)c(OC(C)C(C)=O)ccc23)cc1 (centres undefined) | -1 | -30 | 4 | -10 | -2 | 2
CC(=O)NC(NC(C)=O)c1ccc(N(C)C)cc1 | 0 | -3 | -1 | 52* | 4 | 0
CC(C)(C)c1ccc(C(=O)NC(=O)COC(=O)c2ccc(Br)o2)cc1 | 0 | 1 | 5 | 19 | 20 | 10
CC(=O)c1ccc(S(=O)(=O)N2CCN(C(=O)c3ccc(-n4nc(C)c(Cl)c4C)cc3)CC2)cc1 | 1 | -4 | -1 | 2 | -8 | 0
O=C(CCN1C(=O)C2CCCCC2C1=O)Nc1nc2c(F)cc(F)cc2s1 (centres undefined) | 0 | -3 | 1 | -3 | -4 | 1
COCCCNC(=O)C1CC(=O)N(Cc2ccc(OC)cc2)C1 (centres undefined) | -1 | 0 | 3 | -9 | -1 | 0
O=C1C=C(N2CCOCC2)c2ccccc2C1=O | 11 | 40* | 1 | 0 | 82* | 6
COc1cc(NC(=O)c2ccno2)cc(C(=O)Nc2cccc(C(F)(F)F)c2)c1 | 0 | 8 | 0 | -11 | -9 | 3
O=C(O)c1cc(O)c2c(c1)[C@@H]([C@H]1c3cc(C(=O)O)cc(O)c3C(=O)c3c(O[C@@H]4O[C@H](CO)[C@@H](O)[C@H](O)[C@H]4O)cccc31)c1cccc(O[C@@H]3O[C@H](CO)[C@@H](O)[C@H](O)[C@H]3O)c1C2=O | . | . | . | 86* | . | 100*
CCCN(CCC)C(=O)C[n+]1cccc(/C=N/O)c1 | -1 | 0 | 1 | 16 | 0 | 49*
CN(C)S(=O)(=O)n1cnc(-c2ccccc2)c1-c1ccccc1 | 0 | 0 | -2 | 0 | 0 | 2
N=c1c(C(=O)NCc2ccco2)cc2c(=O)n3ccccc3nc2n1CCc1ccccc1 | 55* | -7 | -1 | 1 | 27 | 1
O=Cc1coc2c(ccc3ccccc32)c1=O | . | . | . | . | . | 80*
